Beta apoptosis: beta cell apoptosis inhibition; INS-1E cytokine-induced death, ATP luminescence, 48 h; percent of positive-control rescue, neutral wells zero; actives 0.8% (n = 300,000); protection from apoptosis, % (test concentration not listed);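 active = Every replicate reaches about 75%, or at least half do and their mean reaches it too, limit read from the data; inconclusive = At least half of replicates reach the limit but their mean does not; inactive = Under half of replicates reach the limit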;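 note: 0% = cytokine-treated negative control wells and 100% = positive control rescue; higher means more ATP so stronger rescue from cytokine killing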
Calb FLC: affects C. albicans growth with fluconazole; C. albicans CaCi-2 (fluconazole-resistant clinical isolate) + fluconazole, Alamar Blue growth, 48 h; growth inhibition, % (no concentration beside the values); actives 0.57% (n = 300,000); AID 1979;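 active = growth inhibition above about 58% in most replicates, limit read from the data, passing the limit was not always enough; inconclusive = exactly half the replicates above a set limit; inactive = most replicates below a set limit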;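 note: all wells also contain fluconazole at 8 µg/ml as a sub-toxic cotreatment; 0% = median of DMSO wells and 100% = median of geldanamycin control wells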
T cruzi inh: blocks replication of Trypanosoma cruzi. T. cruzi beta-gal in NIH3T3, luminescence, 90 h. inhibition, % (no concentration beside the values). actives 1.4% (n = 300,000). AID 1885;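 active = mean inhibition across valid replicates above about 55%, limit read from the data; inconclusive = mean below that limit but half or more replicates reach it; inactive = mean below it, under half of replicates reach it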;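 note: signal also drops with host cell toxicity which is not excluded here; 0% = plate median of DMSO wells and 100% = zero luminescence signal; higher percent means less beta-gal luminescence so fewer parasites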
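Assay system: NIH/3T3 fibroblasts plus reporter T. cruzi. Amount: NIH/3T3 cells, 5,000 per well. Buffer or medium: DMEM, 2% fetal bovine serum. Doses: compound pinned at 50 nL/well, DMSO. Schedule: ≥90 h infection period, 3 h prior cell attachment. Signal: luminescent β-galactosidase signal after 60 min lysis. Read-out: parasite load inhibition, %.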
NLRP3 yeast inh: inhibitors of NALP3 inflammasome in yeast; Yeast reconstituted NLRP3/ASC/caspase-1, beta-gal luminescence, 24 h; inhibition, % at 10 µM; actives 0.39% (n = 330,000); AID 2825;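 active = inhibition of 50% or more; inactive = inhibition below 50%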;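 note: plate controls were induced DMSO wells for no effect and uninduced yeast grown without galactose for full effect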
Mdm2-MdmX inh: inhibitors of human Mdm2/MdmX interaction; SaOS-2 split-luciferase Mdm2/MdmX complementation, luminescence; inhibition, % at 8 µM; actives 3% (n = 330,000);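 active = inhibition of at least 50% at 8 µM in the primary screen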
Target sequence (O15151 whole entry, looked up): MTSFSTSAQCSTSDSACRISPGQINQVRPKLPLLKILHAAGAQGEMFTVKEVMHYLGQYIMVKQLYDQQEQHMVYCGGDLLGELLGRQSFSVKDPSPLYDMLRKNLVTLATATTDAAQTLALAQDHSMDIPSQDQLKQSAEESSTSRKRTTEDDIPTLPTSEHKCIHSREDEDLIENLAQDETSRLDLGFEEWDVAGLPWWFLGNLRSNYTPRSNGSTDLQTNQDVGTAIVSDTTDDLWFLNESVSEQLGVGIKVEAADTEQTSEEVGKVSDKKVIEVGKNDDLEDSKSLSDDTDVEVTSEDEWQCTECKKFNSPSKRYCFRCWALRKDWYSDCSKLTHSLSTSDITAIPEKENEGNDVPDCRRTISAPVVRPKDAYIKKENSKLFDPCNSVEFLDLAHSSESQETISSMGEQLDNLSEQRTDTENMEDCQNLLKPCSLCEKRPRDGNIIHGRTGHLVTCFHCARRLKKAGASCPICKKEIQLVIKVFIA
Target sequence (Q00987 whole entry, looked up): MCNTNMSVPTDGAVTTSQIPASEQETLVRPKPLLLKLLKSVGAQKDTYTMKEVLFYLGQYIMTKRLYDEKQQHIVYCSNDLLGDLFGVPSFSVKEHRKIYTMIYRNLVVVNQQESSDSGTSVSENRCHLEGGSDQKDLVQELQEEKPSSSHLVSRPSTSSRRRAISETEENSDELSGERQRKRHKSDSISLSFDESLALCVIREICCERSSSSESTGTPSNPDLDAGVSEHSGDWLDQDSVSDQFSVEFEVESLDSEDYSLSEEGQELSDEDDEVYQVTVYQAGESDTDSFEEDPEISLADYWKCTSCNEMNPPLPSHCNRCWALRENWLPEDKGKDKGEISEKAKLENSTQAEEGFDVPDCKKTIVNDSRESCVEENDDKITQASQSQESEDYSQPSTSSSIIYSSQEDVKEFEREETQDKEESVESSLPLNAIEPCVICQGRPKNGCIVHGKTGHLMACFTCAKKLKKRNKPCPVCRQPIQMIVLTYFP
CSC inhib: cancer stem cell inhibition. AID 2717. inhibition, % at 7.5 µM. actives 1.1% (n = 300,000). cancer stem cell-like cells viability, luminescence; in the data active = inhibition above about 75%; inconclusive = no clear call, values can overlap the other calls; tested in HMLE shEcad cells
Mdm2 MdmX conf: confirmation of human Mdm2/MdmX interaction inhibitors; AID 489028; shares compounds with Mdm2-MdmX inh; Mdm2-MdmX binding, luminescent assay; actives 55% (n = 10,000); inhibition, % at 8 µM; in the data active = inhibition above about 40%
FLuc counter: full-length luciferase inhibition in Mdm2/MdmX counter-screen | shares compounds with Mdm2-MdmX inh | SaOS-2 full-length luciferase counterscreen, luminescence | inhibition, % at 8 µM | actives 77% (n = 6,200) | AID 504607;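 active = mean inhibition at 8 µM reaching about 37%, which flags the compound as non-specific, limit read from the data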;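 note: p53-null SaOS-2 cells with luciferase driven by a doxycycline-inducible promoter; compound on cells about two nights before reading with doxycycline added after day one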
* hit, by the source's call. Most compounds without a hit are left out; they make up all but 5.3% or so of the library.

What do the screens show for `CCc1cc(=O)oc2cc3occ(-c4ccc(OC)c(F)c4)c3cc12`?
Beta apoptosis: 23.3; Calb FLC: -6.1; T cruzi inh: -2.7; NLRP3 yeast inh: -1.6; Mdm2-MdmX inh: 64.0*; CSC inhib: 71.9; Mdm2 MdmX conf: 73.7*; FLuc counter: 61.9*

What do the screens show for `CC(C)(C)C(=O)CSc1ncnc2c1cnn2Cc1ccccc1`?
Beta apoptosis: -1.2; Calb FLC: 5.5; T cruzi inh: 25.1; NLRP3 yeast inh: 27.0; Mdm2-MdmX inh: 19.5; CSC inhib: 56.0

What do the screens show for `C=CCNC(=O)C1CC2Cn3c(nc4ccccc43)C2N1C` (centres undefined)?
Beta apoptosis: 2.7; Calb FLC: -8.2; T cruzi inh: -24.2; NLRP3 yeast inh: 17.3; Mdm2-MdmX inh: -30.0; CSC inhib: -2.5

What do the screens show for `COc1ccc(C)cc1NC(=O)CSc1nnc(-c2ccccn2)n1Cc1ccco1`?
Beta apoptosis: -3.2; Calb FLC: -7.4; T cruzi inh: -18.9; NLRP3 yeast inh: -13.7; Mdm2-MdmX inh: 6.6; CSC inhib: -6.5

Results for Cc1ccc(Cn2c(C(C)Nc3nc(-c4ccc(F)cc4)cs3)nc3cc(C(F)(F)F)ccc32)cc1 (centres undefined) ?
Beta apoptosis: -1.2; Calb FLC: -1.9; T cruzi inh: -12.5; NLRP3 yeast inh: -2.3; Mdm2-MdmX inh: 50.3*; CSC inhib: 43.4; Mdm2 MdmX conf: -0.7

What do the screens show for `COc1cc2ccccc2cc1C(=O)NNC(=O)c1ccccc1O`?
Beta apoptosis: 7.5; Calb FLC: 94.5*; T cruzi inh: 57.1*; NLRP3 yeast inh: 6.6; Mdm2-MdmX inh: 55.7*; CSC inhib: 13.4; Mdm2 MdmX conf: 48.0*; FLuc counter: 40.4*

Results for O=C(COC(=O)c1ccccc1O)NC12CC3CC(CC(C3)C1)C2 ?
Beta apoptosis: 1.2; NLRP3 yeast inh: 22.1; Mdm2-MdmX inh: -8.0; CSC inhib: 3.1

What do the screens show for `C=CCOc1ccccc1CN(C(=O)CCl)c1ccc2c(c1)OCO2`?
Beta apoptosis: 9.6; Calb FLC: -9.0; T cruzi inh: 49.9; NLRP3 yeast inh: -4.9; Mdm2-MdmX inh: 89.7*; CSC inhib: -7.9; Mdm2 MdmX conf: 80.9*; FLuc counter: 21.3

How did COc1ccc(Cl)cc1C(=O)NC(=S)Nc1cc(-c2nc3ccccc3[nH]2)ccc1C do in these assays?
Beta apoptosis: 7.0; Calb FLC: -19.7; NLRP3 yeast inh: 5.4; Mdm2-MdmX inh: 75.6*; CSC inhib: 30.8; Mdm2 MdmX conf: 1.2

Results for O=S(=O)(/C=C/c1ccccc1)Oc1ccccc1 ?
Beta apoptosis: -19.3; Calb FLC: -7.6; T cruzi inh: -1.9; NLRP3 yeast inh: 33.5; Mdm2-MdmX inh: 75.8*; CSC inhib: -6.5; Mdm2 MdmX conf: 50.5*; FLuc counter: 77.8*

What do the screens show for `O=[N+]([O-])c1ccc(O)c(/C=N/Nc2nc3ccccc3[nH]2)c1`?
Beta apoptosis: 99.1*; Calb FLC: 31.7; T cruzi inh: 32.3; NLRP3 yeast inh: 18.8; Mdm2-MdmX inh: 89.2*; CSC inhib: 101.8*; Mdm2 MdmX conf: 51.5*; FLuc counter: 48.5*

What do the screens show for `CCOC(=O)c1cc(S(=O)(=O)NCc2ccc3c(c2)OCO3)cn1C`?
Beta apoptosis: -4.1; Calb FLC: -2.9; T cruzi inh: -10.1; NLRP3 yeast inh: 9.7; Mdm2-MdmX inh: 12.9; CSC inhib: -0.8

What do the screens show for `O=C(O)c1cccc(N/N=C/c2cn(-c3ccccc3)nc2-c2cccs2)c1`?
Beta apoptosis: -8.0; Calb FLC: 20.8; T cruzi inh: 2.7; NLRP3 yeast inh: 35.8; Mdm2-MdmX inh: 14.7; CSC inhib: 5.5

Results for Cc1cc(C)n(Cc2cccc(F)c2)c(=O)c1C#N ?
Beta apoptosis: 1.4; Calb FLC: 8.4; T cruzi inh: -2.7; NLRP3 yeast inh: -9.5; Mdm2-MdmX inh: 1.1; CSC inhib: -4.3

Results for Cc1cccc(NS(=O)(=O)c2cccc(C(=O)N3CC(C)OC(C)C3)c2)c1 (centres undefined) ?
Beta apoptosis: -1.7; Calb FLC: -5.2; T cruzi inh: -10.5; NLRP3 yeast inh: 15.4; Mdm2-MdmX inh: -2.0; CSC inhib: 0.6

Results for COc1cccc(C(=O)Nc2ccc3c(cc2=O)[C@@H](NC(C)=O)CCc2cc(OC)c(OC)c(OC)c2-3)c1 ?
Beta apoptosis: 25.0; Calb FLC: 9.4; T cruzi inh: 22.3; NLRP3 yeast inh: 7.9; Mdm2-MdmX inh: 70.7*; CSC inhib: 57.4; Mdm2 MdmX conf: 65.5*; FLuc counter: 99.0*

Results for Cc1ccc(C(=O)NCC(=O)NCC(c2ccco2)N2CCCCC2)cc1C (centres undefined) ?
NLRP3 yeast inh: 10.0; Mdm2-MdmX inh: -4.2

Results for Cc1ccc(C2(c3ccc(C)cc3)CC2C(=O)Nc2ccc([N+](=O)[O-])cc2O)cc1 (centres undefined) ?
Beta apoptosis: 124.5*; Calb FLC: -12.6; T cruzi inh: 54.9*; NLRP3 yeast inh: 8.1; Mdm2-MdmX inh: 95.8*; CSC inhib: 173.6*; Mdm2 MdmX conf: 93.1*; FLuc counter: 49.0*

Results for Clc1ccc2oc3c(Cl)ncnc3c2c1 ?
Beta apoptosis: -1.8; Calb FLC: -2.5; T cruzi inh: -60.7; NLRP3 yeast inh: -13.2; Mdm2-MdmX inh: 71.1*; CSC inhib: -2.6; Mdm2 MdmX conf: 4.3

Results for CC(=O)Nc1ccc(/C(C)=N/Nc2nc(N3CCOCC3)nc(N3CCOCC3)n2)cc1 ?
Beta apoptosis: 0.8; Calb FLC: 15.1; T cruzi inh: 28.6; NLRP3 yeast inh: 12.5; Mdm2-MdmX inh: -23.4; CSC inhib: -10.2

Results for Cc1ccc(CCNC(=O)c2ccc(NC3=NC4CS(=O)(=O)CC4S3)cc2)cc1 (centres undefined) ?
Beta apoptosis: -5.9; Calb FLC: 3.0; T cruzi inh: 2.8; NLRP3 yeast inh: 6.4; Mdm2-MdmX inh: -4.8; CSC inhib: -4.8

How did Cc1c(C(=O)OCC(C)C)[nH]c2c1C(=O)CC(c1ccco1)C2 (centres undefined) do in these assays?
Beta apoptosis: 27.9; Calb FLC: -1.2; T cruzi inh: 17.4; NLRP3 yeast inh: 14.7; Mdm2-MdmX inh: 75.1*; Mdm2 MdmX conf: 54.3*; FLuc counter: 76.6*

What do the screens show for `CCOC(=O)c1ccc(N=c2sc(C(=O)OC)cc(=O)n2Cc2ccco2)cc1`?
Beta apoptosis: 13.0; Calb FLC: -7.0; T cruzi inh: 42.3; NLRP3 yeast inh: 11.0; Mdm2-MdmX inh: 54.5*; CSC inhib: 92.4*; Mdm2 MdmX conf: 1.9

Results for O=C(N/N=C/c1ccccc1F)c1cccc2ccccc12 ?
Beta apoptosis: -2.6; Calb FLC: 13.2; T cruzi inh: 5.5; NLRP3 yeast inh: 20.5; Mdm2-MdmX inh: 22.2; CSC inhib: 25.6

What do the screens show for `COc1cc(/C=N/NC(=O)Cc2csc(C)n2)ccc1OCC(C)C`?
Beta apoptosis: -6.4; Calb FLC: 27.7; T cruzi inh: 13.5; NLRP3 yeast inh: -5.2; Mdm2-MdmX inh: -5.4; CSC inhib: 13.6

Screening data from PubChem BioAssay.
